Results published in paper PMC3731742 (Journal of biomolecular screening, 2011).
pIC50: −log10 of the molar value. “And” between values parts separate entries of the source, which are not always exact repeats. Identical values can stand only once. Like-named read-outs stand apart in the source and are kept apart here.

Experiments:
[1] = biological target: SV40 large T antigen ATPase activity (Simian virus 40, UniProt P03070); test: SV40 TAg ATPase primary assay; assay type: biochemical; settings: 1% DMSO; for pIC50: 1536-well, ADP Hunter, 1 mM ATP
Chain of SV40 large T antigen ATPase activity (P03070 whole entry): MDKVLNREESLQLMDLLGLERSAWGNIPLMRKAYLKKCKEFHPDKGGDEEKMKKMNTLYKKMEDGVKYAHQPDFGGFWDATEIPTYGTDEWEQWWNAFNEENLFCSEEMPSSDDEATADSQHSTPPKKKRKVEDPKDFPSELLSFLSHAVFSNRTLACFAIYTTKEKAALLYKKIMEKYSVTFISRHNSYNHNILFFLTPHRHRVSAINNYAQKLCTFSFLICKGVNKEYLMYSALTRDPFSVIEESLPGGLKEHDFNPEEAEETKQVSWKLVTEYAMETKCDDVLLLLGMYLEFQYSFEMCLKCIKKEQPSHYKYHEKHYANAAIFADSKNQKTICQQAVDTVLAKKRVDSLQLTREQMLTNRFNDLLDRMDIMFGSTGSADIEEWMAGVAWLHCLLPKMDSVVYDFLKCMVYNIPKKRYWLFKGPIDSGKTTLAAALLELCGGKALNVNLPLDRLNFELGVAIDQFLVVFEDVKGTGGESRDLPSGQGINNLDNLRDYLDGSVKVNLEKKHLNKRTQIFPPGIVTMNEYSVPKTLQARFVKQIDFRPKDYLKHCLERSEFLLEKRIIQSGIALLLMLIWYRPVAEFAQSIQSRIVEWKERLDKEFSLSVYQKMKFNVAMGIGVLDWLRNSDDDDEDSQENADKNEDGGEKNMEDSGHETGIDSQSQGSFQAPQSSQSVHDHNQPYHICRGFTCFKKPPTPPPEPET
Summary of the method: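 Purified TAg (10.8 ng/well, added from 14.4 ng/µL) in 100 mM Tris-HCl pH 7.4, 20 mM KCl, 6 mM MgCl2, 0.1 mg/mL BSA; control added before enzyme, preincubated 30 min ambient; 5 mM ATP stock added, 120 min ambient; 1.25 µL reaction. ADP Hunter fluorescence, ex/em 530/590 nm bottom read. % inhibition normalized to median enzyme control and high-dose control wells.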

[2] = tested on: TAg; settings: read-out: IC50 for MAL2-11B; ref 21 (Huryn et al.); cited from earlier work
[3] = Compound aggregation in steady-state ATP assays; assay type: physicochemical; settings: 20-μL steady-state ATP assay; previously observed in the laboratory
[4] = tested on: Mint1; settings: PubChem; cited from earlier work
[5] = tested on: Phosphopantetheinyl transferase; settings: PubChem; cited from earlier work
[6] = tested on: Aldehyde dehydrogenase 1; settings: PubChem; cited from earlier work
[7] = tested on: Hydroxyprostaglandin dehydrogenase 15-(NAD) isoform 1; settings: PubChem; cited from earlier work
[8] = tested on: Microtubule-associated protein tau; settings: PubChem, tau aggregation; cited from earlier work
[9] = tested on: SV40 virus; test: Cytoprotection assay with SV40 virus in BSC-40 cells; assay type: cell-based; settings: 50 μM, BSC-40 cells + SV40, 120 h
[10] = tested on: TAg-dependent DNA replication; test: TAg-dependent DNA replication assay; assay type: biochemical, SV40; settings: HeLa cell lysate, radiolabelled nucleotides
Summary of the method: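 TAg recruits replication machinery from HeLa cell lysate to copy a reporter plasmid carrying the SV40 origin, incorporating trace radiolabelled nucleotides over time. Test compound added at 30, 100 and 300 µM.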

[11] = tested on: Nuclear receptor ROR-gamma; settings: PubChem; cited from earlier work
[12] = tested on: BSC-40 cells; test: Cytotoxicity in BSC-40 cells; assay type: cell-based, African green monkey; settings: cells + compound only, 5 days

Row | SMILES | identified as hit (inhibitor) against target [4] | identified as hit (inhibitor) against target [5] | identified as hit (inhibitor) against target [6] | identified as hit (inhibitor) against target [7] | identified as hit (inhibitor) against target [8] | effect on TAg-dependent DNA replication at 300 μM [10] | identified as hit (inhibitor) against target [11] | also measured
1 | CC1=C(C(=O)OCc2ccccc2)C(c2ccc(-c3ccccc3)cc2)NC(=O)N1CCCCCC(=O)O (stereo not shown) [MAL2-11B, reference compound] | – | – | – | – | – | – | – | inhibition of TAg activity ([1]; MAL2-11B at 100 μM final, average): 80%; pIC50 ([1]; read-out: IC50, inhibition of TAg ATPase activity in the primary assay): 4.71; pIC50 [2]: 4.30; final concentration at which compound aggregation was observed [3]: > 300 µM
2 | Nc1nc2ccc(S(=O)(=O)N3CCCCC3)cc2s1 [SID 85281217] | Mint1 | Phosphopantetheinyl transferase | Aldehyde dehydrogenase 1 | Hydroxyprostaglandin dehydrogenase 15-(NAD) isoform 1 | Microtubule-associated protein tau | – | – | –
3 | ClC(Cl)(c1nnnn1-c1ccccc1)c1nnnn1-c1ccccc1 [SID 85281215] | Mint1 | Phosphopantetheinyl transferase | Aldehyde dehydrogenase 1 | Hydroxyprostaglandin dehydrogenase 15-(NAD) isoform 1 | Microtubule-associated protein tau | DNA replication was absent | Nuclear receptor ROR-gamma | sustained cell viability in the cytoprotection assay [9]: 16%
4 | Cc1cc(C)c2c(=O)n(CC(=O)Nc3cccc(Cl)c3C)sc2n1 [SID 85281218] | Mint1 | Phosphopantetheinyl transferase | – | – | Microtubule-associated protein tau | – | Nuclear receptor ROR-gamma | –
5 | CC(C)(c1ccc(O)cc1)c1ccc(O)cc1 [SID 92277586, Bisphenol A] | – | – | – | – | – | complete inhibition | – | pIC50 ([1]; IC50, inhibition of TAg ATPase activity in the primary assay): 4.39 and 4.38; effect on TAg-dependent DNA replication at 100 μM ([10]; 100 μM): some inhibition; TC50 (50% toxic concentration) [12]: 7.94 µM
